Test results published in ChEMBL document CHEMBL1134105, “Enantioselective synthesis and complement inhibitory assay of A/B-ring partial analogues of oleanolic acid” (Bioorg Med Chem Lett, 2001).
Activity calls are given as the source filed them. The calls are words filed in the database; no cut-off is given here.

Key:
Homo sapiens [1] = species: Homo sapiens; test: In vitro concentration required to inhibit classical pathway complement induced hemolysis in human; format: functional
How it was run: (§1)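 Classical pathway complement inhibition was tested in vitro; IC50 values are means of three experiments with standard deviation.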

SK-MEL [2] = test: Cytotoxicity against human malignant melanoma cell line SK-MEL; format: functional, cell-based
How it was run: (§2)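 SK-MEL human malignant melanoma cells, 25,000 per well, were exposed to compound solutions for 72 h. Viable cells were counted by neutral red uptake: cells were washed with saline, incubated 1.5 h in 0.17% neutral red in serum-free RPMI, then washed again to remove extracellular dye.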

[3] = In vitro therapeutic index (IC50 cytotoxicity/ IC50 complement inhibition) was determined; format: functional
Homo sapiens [4] = species: Homo sapiens; test: In vitro concentration required to inhibit classical pathway complement induced hemolysis in human; NA= not active; format: functional; how it was run: as §1
SK-MEL [5] = test: Cytotoxicity against human malignant melanoma cell line SK-MEL; NA= not active; format: functional, cell-based; how it was run: as §2
[6] = In vitro therapeutic index (IC50 cytotoxicity/ IC50 complement inhibition) was determined; ND=not active; format: functional

SMILES: CC1(C)C2CCC(Cc3ccc(C(=O)O)cc3)C[C@@]2(C)CC[C@@H]1O (single isomer, unassigned)
- IC50 (Homo sapiens [1]): 610 µM
- IC50 (SK-MEL [2]): 378 µM
- TI [3]: 0.6

SMILES: COC(=O)c1ccc(/C=C/[C@H]2CCCC3C(C)(C)[C@@H](O)CC[C@@]32C)cc1 (stereo partly specified)
- IC50 (Homo sapiens [4]): Not Active
- IC50 (SK-MEL [5]): Not Active

SMILES: COc1ccc(CO[C@H]2CC[C@]3(C)CC(Cc4cccc(C(=O)O)c4)CCC3C2(C)C)cc1 (single isomer, unassigned)
- IC50 (Homo sapiens [1]): 488 µM
- IC50 (SK-MEL [2]): 180 µM
- TI [3]: 0.4

SMILES: CC1(C)C2CCC[C@H](/C=C/c3ccc(C(=O)O)cc3)[C@@]2(C)CC[C@@H]1O (stereo partly specified)
- IC50 (Homo sapiens [1]): 623 µM
- IC50 (SK-MEL [2]): 380 µM
- TI [3]: 0.6

SMILES: COc1ccc(CO[C@H]2CC[C@]3(C)C[C@H](Cc4ccccc4C(=O)O)CCC3C2(C)C)cc1 (stereo partly specified)
- IC50 (Homo sapiens [4]): Not Active
- IC50 (SK-MEL [2]): 166 µM

SMILES: CC1(C)C2CC[C@@H](Cc3ccccc3C(=O)O)C[C@@]2(C)CC[C@@H]1O (stereo partly specified)
- IC50 (Homo sapiens [1]): 616 µM
- IC50 (SK-MEL [2]): 484 µM
- TI [3]: 0.8

SMILES: CC1(C)C2CCC[C@H](/C=C/c3cccc(C(=O)O)c3)[C@@]2(C)CC[C@@H]1O (stereo partly specified)
- IC50 (Homo sapiens [1]): 550 µM
- IC50 (SK-MEL [2]): 269 µM
- TI [3]: 0.5

SMILES: COc1ccc(CO[C@H]2CC[C@]3(C)CC(Cc4ccc(C(=O)O)cc4)CCC3C2(C)C)cc1 (single isomer, unassigned)
- IC50 (Homo sapiens [4]): Not Active
- IC50 (SK-MEL [2]): 200 µM
- TI [6]: inactive

SMILES: CC1(C)C2CCC[C@H](/C=C/c3ccccc3C#N)[C@@]2(C)CC[C@@H]1O (stereo partly specified)
- IC50 (Homo sapiens [4]): Not Active
- IC50 (SK-MEL [2]): 155 µM

SMILES: CC1(C)C2CCC(Cc3cccc(C(=O)O)c3)C[C@@]2(C)CC[C@@H]1O (single isomer, unassigned)
- IC50 (Homo sapiens [1]): 601 µM
- IC50 (SK-MEL [2]): 333 µM
- TI [3]: 0.6

SMILES: CC1(C)C2CCC[C@H](/C=C/c3ccccc3C(=O)O)[C@@]2(C)CC[C@@H]1O (stereo partly specified)
- IC50 (Homo sapiens [1]): 633 µM
- IC50 (SK-MEL [2]): 380 µM
- TI [3]: 0.6

SMILES: CC1(C)CC[C@]2(C(=O)O)CC[C@]3(C)C(=CC[C@@H]4[C@@]5(C)CC[C@H](O)C(C)(C)[C@@H]5CC[C@]43C)[C@@H]2C1 [OLEANOLIC_ACID]
- TI [3]: 1.55
